Bioassay records deposited in PubChem BioAssay by several laboratories.
Only some compounds are listed: those with a hit (about 9.6% of all), similar ones and a draw of the others.
PMI activator – increases human mannose-6-phosphate isomerase activity; P34949; AID 1214; purified human PMI, coupled resazurin fluorescence, 20 min; stronger effect = higher value; 1 = vehicle control, 0 substrate-free wells; activation factor at 20 µM; hit rate 0.005% among 190,000;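 active = activation factor of 2 or more at 20 µM, relative to plate controls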
Target sequence (P34949 whole entry, looked up): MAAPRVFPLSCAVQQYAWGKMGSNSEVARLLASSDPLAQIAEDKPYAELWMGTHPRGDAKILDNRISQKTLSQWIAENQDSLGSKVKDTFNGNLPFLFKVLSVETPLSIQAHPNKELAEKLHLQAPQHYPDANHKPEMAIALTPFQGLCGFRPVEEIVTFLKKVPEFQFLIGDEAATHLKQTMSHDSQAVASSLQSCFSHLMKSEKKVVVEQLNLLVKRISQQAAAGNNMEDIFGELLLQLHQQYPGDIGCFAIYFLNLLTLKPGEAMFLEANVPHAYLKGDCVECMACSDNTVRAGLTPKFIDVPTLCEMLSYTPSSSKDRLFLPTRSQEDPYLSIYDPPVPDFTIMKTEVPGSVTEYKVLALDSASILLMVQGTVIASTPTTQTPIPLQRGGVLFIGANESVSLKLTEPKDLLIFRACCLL
bCat KO growth – beta-catenin-lacking colon tumor cell growth suppression; HCT116 beta-catenin knockout viability, CellTiter-Glo, 60 h; stronger effect = lower value; viability, % at 10 µM; hit rate 1.5% among 140,000;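 active = viability at or under a set limit, the compound median less 4 SD, cut at about 6% in these data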;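 note: 0% = Hyamine 1622 control at 20 µM and 100% = untreated cell control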
PMI act hi M6P – PMI (human) activation, high substrate | P34949 | coupled PMI enzyme assay, resazurin fluorescence, 20 min; stronger effect = higher value; 1 = untreated enzyme, 0 = substrate-free blank | activation factor at 20 µM | hit rate 0.34% among 190,000 | AID 1216;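 active = activation factor of 2 or more at 20 µM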
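Test system: human phosphomannose isomerase with PGI, G6PDH, diaphorase coupling enzymes; amount: 15 ng/mL PMI; incubation: enzyme reaction with compound 20 min at room temperature; technique: resorufin fluorescence (Ex 544/Em 590 nm) from resazurin via diaphorase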
Lmaj promast – inhibitors of Leishmania major promastigote growth. Leishmania major promastigotes, resazurin fluorescence viability. hit rate 9% among 200,000. inhibition, % at 10 µM; in the data active = inhibition above about 50%;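 note: promastigotes grown with compound for 44 hours at 28 °C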
PTEN del growth – growth suppressors of cells with PTEN tumor suppressor deletion. hit rate 1.2% among 140,000. AID 827. viability, % at 10 µM. HCT116 PTEN-null viability, CellTiter-Glo, 60 h; stronger effect = lower value;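 active = viability at or below a set limit, 4 SD under the median of all tested compounds, cut at about 3.7% in these data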;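 note: PTEN knockout HCT116 line with beta catenin targeted HCT116 as companion control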
* marks the source's active call; other numbers are inactive results; . = no result shown.

SMILES | PMI activator | bCat KO growth | PMI act hi M6P | Lmaj promast | PTEN del growth
O=c1cc(CN2CCC(Cc3ccccc3)CC2)nc2sccn12 | 1 | . | 1 | 87.8* | .
O=C(OCc1csc(Nc2ccccc2)n1)c1ccc(Cl)cc1 | 0.8 | 92.5 | 0.8 | -2.0 | 85.2
COc1ccnc(Oc2ccc(C)cc2C)c1C#N | 1 | 89.1 | 1 | -1.4 | 91.4
Cc1ccc(S(=O)(=O)N(c2ccc(Br)cc2)C2C=CS(=O)(=O)C2)cc1 (stereo not given) | 0.9 | . | 1 | 16.5 | .
CCOC(=O)Cc1csc(NC(=S)NC(=O)C(C)(C)C)n1 | 1 | 84.9 | 1.1 | -4.2 | 97.2
COc1ccc2c(c1OC)C(=O)OC2Nc1nc(-c2ccc(-c3ccccc3)cc2)cs1 (stereo not given) | 1.1 | 87.4 | 1 | 51.8* | 92.4
Cc1ccc(N2CCN(C(=O)N3CCCC3)CC2)cc1Cl | 0.8 | 102.7 | 0.8 | -4.9 | 84.3
Clc1cccc(OCCCN2CCCC2)c1Cl | 1.1 | 89.9 | 1.1 | 1.4 | 88.4
CN(C)C(=O)C(CCN1CCC(O)(c2ccc(Cl)cc2)CC1)(c1ccccc1)c1ccccc1 | 1.1 | 15.8 | 1.1 | 97.2* | 14.5
N#CCOC(=O)c1c2c(nc3ccccc13)CCC2 | 1 | . | 1 | -8.4 | .
Cc1cc(Br)ccc1NC(=O)CN1C(=S)NC(C)(C)CC1C (stereo not given) | 1 | . | 1 | -2.6 | .
CCn1c(SCC(=O)N2c3ccccc3CC2C)nnc1-c1ccco1 (stereo not given) | . | . | . | 0.4 | .
COc1cccc(CN2C(=O)c3cccc(N)c3C2=O)c1 | 1.1 | 99.7 | 1 | -4.4 | 99.2
O=C(NCc1cccnc1)c1csc2c1CCCC2 | 1 | 86.3 | 1 | 51.5* | 101.7
CCCOc1ncnc2c1sc1nc3c(cc12)COC(C)(C)C3 | 0.9 | . | 0.9 | -4.3 | .
O=C(CCc1ccc(Oc2cc([N+](=O)[O-])cc([N+](=O)[O-])c2)cc1)N1CCCCC1 | 0.9 | 92.5 | 1 | 92.4* | 85.5
NC1=NC(=O)/C(=C/c2c(OS(=O)(=O)c3ccc(Cl)cc3)ccc3ccccc23)S1 | 1.2 | 89.3 | 1.2 | 60.8* | 96.6
Cc1ccccc1Cn1c(=N)n(CC(=O)c2ccc([N+](=O)[O-])cc2)c2ccccc21 | 1.1 | 1.9* | 1.1 | 99.9* | 1.4*
COc1cc(C(=O)Nc2nc(-c3ccc(F)cc3)cs2)ccc1OCC(=O)N1CCOCC1 | 0.9 | 60.6 | 0.9 | 96.1* | 59.2
CN(c1ccc(OCC(=O)N2CCN(c3ccc(F)cc3)CC2)cc1)S(=O)(=O)c1cccs1 | 1.1 | . | 1 | 21.4 | .
c1ccc(-n2ncc3c(NCc4cccnc4)ncnc32)cc1 | 0.9 | 97.6 | 0.9 | 61.3* | 88.2
COc1ccccc1CCNCc1ccc(OC)c(OCc2ccccc2)c1 | 0.9 | 20.4 | 0.9 | 100.3* | 15.9
O=C(NNC(=O)c1ccc(F)cc1)C(=O)N1CCCCC1 | 1 | 91.8 | 1 | 94.7* | 106.2
Cc1ccc(Cn2ncc3c(N4CCN(C5CCCC5)CC4)ncnc32)cc1 | 1 | . | 1.1 | 55.4* | .
Cc1ccc(/C=C/C(=O)c2ccccc(=O)c2O)c(C)c1 | 1.1 | 4.2* | 1.2 | 80.7* | 5.8
SMILES | PMI activator | bCat KO growth | PMI act hi M6P | Lmaj promast | PTEN del growth
Clc1ccc(-c2csc(Nc3ccccc3)[n+]2Cc2ccco2)c(Cl)c1 | 1.2 | . | 1.3 | 35.6 | .
c1ccc(-n2nnnc2NC2CCCCC2)cc1 | 1 | 85.0 | 1 | 1.8 | 96.2
Cn1c(=O)[nH]c(=O)c2c1nc(N1CCCCC1)n2CCSc1nc2ccccc2o1 | 0.9 | 85.5 | 0.9 | 2.6 | 89.1
C/C(=N\NC(=O)c1c[nH]c2ccccc12)c1ccccn1 | 1 | . | 1.2 | 100.5* | .
Cc1noc(C)c1CSc1nc2ccccc2[nH]1 | 1 | 98.3 | 1 | -2.3 | 106.1
Cc1ccc2c(c1)c1c(n2C)C(=O)CCC1 | 1 | 95.8 | 1 | -2.9 | 96.6
COc1ccc(Nc2c(C)cccc2C)cc1 | 0.9 | 92.7 | 1 | 1.2 | 97.1
COc1cc(OC)cc(C(=O)NCc2nc(-c3ccccc3)no2)c1 | 1 | 86.1 | 1 | 67.8* | 83.0
CCOC(=O)C(=NCCCN1CCOCC1)NNc1cccc(C(F)(F)F)c1 | 1.7 | . | 2.1* | 10.8 | .
CC(C)(C)n1nnnc1C(c1cccnc1)N(Cc1ccccc1)Cc1cccs1 (stereo not given) | 0.9 | 55.4 | 0.9 | 95.7* | 49.6
CCOCCCNC(=S)NCCCNc1nc2c(C)c(C)ccc2cc1C#N | 1.6 | . | 2.1* | 21.1 | .
C=CCn1c(=O)c(C(=O)Nc2ccccc2C(=O)OCC)c(O)c2ccccc21 | 0.9 | 58.5 | 0.9 | 68.0* | 56.0
CCN(CC)C(=O)CNC(=S)N(CCCN1CCOCC1)Cc1cccs1 | 1 | 86.1 | 1 | -3.2 | 94.2
O=C(NCc1ccccc1)C1=C[C@@H](c2ccc(Br)cc2)C[C@@H](OCc2ccc(CO)cc2)O1 | 0.9 | . | 0.4 | 54.9* | .
CCCCNC(=O)CSc1cc(=O)n(C)c2ccccc12 | 0.9 | 90.2 | 0.9 | -3.2 | 90.2
CCOc1cccc(-c2nnc3sc(C4CCCCC4)nn23)c1 | 0.9 | 6.1* | 0.9 | 18.6 | 7.8
O=C(Cn1ncc(Cl)c(Cl)c1=O)N1CCOCC1 | 0.9 | . | 1 | 14.3 | .
CCOC(=O)c1c(NC(=O)CC)sc(C(C)=O)c1C | 1 | 90.4 | 1.1 | 3.9 | 93.4
COc1ccc(-c2cn3cc(C)ccc3n2)cc1Br | 1.1 | 68.7 | 0.9 | 84.1* | 70.9
CCNC(=O)C(=O)NCc1ccncc1 | 1 | . | 1 | -3.6 | .
CCN(CC)c1ccc(NC(=O)CCNC(=O)c2ccco2)cc1 | 1 | 74.0 | 0.8 | 89.9* | 92.5
CCCCN(Cc1ccccc1)S(=O)(=O)c1cc(Br)cc2c1N(C(C)=O)C(C)C2 (stereo not given) | 0.9 | 41.2 | 1 | 98.2* | 46.7
COc1ccc(CN(C(=O)c2ccco2)c2ccc(Br)cc2)cc1OC | 1 | 94.7 | 1 | -2.7 | 92.0
COC(=O)CCCn1c(C)cc(C(=O)CCl)c1C | 1.3 | . | 1.2 | 100.4* | .
O=C1CC(N2CCN(Cc3ccccc3)CC2)C(=O)N1CCc1ccccc1 (stereo not given) | 1 | 93.3 | 0.9 | 88.4* | 102.5
SMILES | PMI activator | bCat KO growth | PMI act hi M6P | Lmaj promast | PTEN del growth
CCOc1ccccc1OCCOCCN1CCN(Cc2ccccc2)CC1 | 0.9 | . | 1 | 15.4 | .
CN(C1CCCC1)C1CCN(C(=S)Nc2cc(F)cc(F)c2)CC1 | 0.9 | . | 1 | 77.3* | .
O=c1ccc(C(F)(F)F)cn1Cc1cc(=O)n2cc(Br)ccc2n1 | 1 | . | 0.9 | -3.9 | .
O=C(COc1ccc(Cl)cc1Cl)N1CCCN(C(=O)COc2ccc(Cl)cc2Cl)CC1 | 0.9 | 80.6 | 0.9 | 97.4* | 81.0
O=[N+]([O-])c1ccccc1Oc1ncccc1[N+](=O)[O-] | 1 | . | 1 | -2.7 | .
COc1ccc(/C=C(/C(=O)NCc2ccccc2)c2ccccc2)cc1 | 1 | 94.7 | 1 | 92.3* | 102.7
